Measurements published in ChEMBL document CHEMBL4304782, “Antioxidant, Anti-inflammatory, and Neuroprotective Effects of Novel Vinyl Sulfonate Compounds as Nrf2 Activator” (ACS Med Chem Lett, 2019).
Calls of active or inactive are those of the source. The rule behind the calls is not given here.

Columns and labels:
[1] = molecular target: T1, Nuclear factor erythroid 2-related factor 2 (Mus musculus) (UniProt Q60795); experiment: Activation of Nrf2 in mouse BV-2 cells assessed as increase in GCLM level at 0.3 to 10 uM incubated for 12 hrs by Western blot analysis relative to control; assay type: cell-based
T1 sequence (whole entry): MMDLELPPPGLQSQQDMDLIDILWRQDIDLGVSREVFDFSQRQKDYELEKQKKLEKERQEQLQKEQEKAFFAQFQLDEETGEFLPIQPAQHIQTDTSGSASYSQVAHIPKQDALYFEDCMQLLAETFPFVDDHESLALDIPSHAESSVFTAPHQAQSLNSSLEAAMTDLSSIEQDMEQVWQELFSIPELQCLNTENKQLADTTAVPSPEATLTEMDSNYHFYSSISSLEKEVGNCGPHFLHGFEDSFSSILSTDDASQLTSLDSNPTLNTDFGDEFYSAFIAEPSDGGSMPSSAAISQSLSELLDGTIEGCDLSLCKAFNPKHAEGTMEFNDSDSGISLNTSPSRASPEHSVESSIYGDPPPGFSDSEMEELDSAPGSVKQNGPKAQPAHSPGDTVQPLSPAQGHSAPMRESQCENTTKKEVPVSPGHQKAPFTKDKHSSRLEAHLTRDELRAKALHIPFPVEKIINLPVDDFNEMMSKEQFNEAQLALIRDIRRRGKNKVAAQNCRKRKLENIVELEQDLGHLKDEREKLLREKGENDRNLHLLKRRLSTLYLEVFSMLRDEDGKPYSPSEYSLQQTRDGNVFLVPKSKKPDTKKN
Method in brief: (§1)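 BV-2 cells treated for 12 h; HO-1, GCLM, GCLC protein by Western blot, normalized to β-actin; at least duplicate cultures, fold induction over untreated control ± SEM; paired t test.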

[2] = molecular target: T1, Nuclear factor erythroid 2-related factor 2 (Mus musculus); experiment: Activation of Nrf2 in mouse BV-2 cells assessed as upregulation of GCLC mRNA expression at 1 to 10 uM incubated for 3 hrs by RT-qPCR analysis relative to control; assay type: cell-based
Method in brief: (§2)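 BV-2 cells exposed to a range of concentrations for 3 h; HO-1, GCLM and GCLC mRNA quantified by RT-qPCR, normalized to β-actin; at least duplicate cultures, fold of untreated control ± SEM; paired t test.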

[3] = tested on: Mus musculus; experiment: (§3) Anti-parkinson's activity in MPTP-induced C57Bl/6 mouse model of Parkinson's disease assessed as abnormal movement at 20 mg/kg, po administered for 3 consecutive days prior and subsequent to MPTP administration (four injections of MPTP, 2 h intervals, 20 mg/kg, i.p. injection by coat hanger test; assay type: functional, organism-based
Method in brief: (§4)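 Mice dosed 20 mg/kg p.o. (or vehicle) for 3 consecutive days before and after MPTP (four i.p. injections, 20 mg/kg, 2 h apart); vertical grid test (turning, descent, total time) and coat-hanger scoring; n = 10–12 per group; mean ± SEM; one-way ANOVA with Tukey's test.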

[4] = Cytotoxicity against mouse BV2 cells assessed as cell viability at 10 uM incubated for 6 hrs by CCK-8 assay relative to control; assay type: cell-based, BV-2; conditions: read-out: Activity
Method in brief: (§5)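 BV-2 cells exposed to compound for 6 h, then viability measured; percent survival reported.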

[5] = tested on: Mus musculus; experiment: Protection against MPTP-induced DAergic neurotoxicity in C57BL/6 mouse model of Parkinson's disease assessed as reduction in SNpc microglial activation by measuring Iba1 fluorescent intensity at 20 mg/kg/day, administered for 7 consecutive days by TH/Iba1 double immunostaining-based assay; assay type: functional, organism-based; conditions: in the assay text read “administered for 3 consecutive days” for “administered for 7 consecutive days”
Method in brief: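 Double immunofluorescence for TH and Iba-1 on coronal substantia nigra sections 10 days after i.p. MPTP; relative Iba-1 intensity compared, n = 9 per group; mean ± SEM; one-way ANOVA with Tukey's test.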

[6] = tested on: BV-2; experiment: Antiinflammatory activity in mouse BV2 cells assessed as reduction in LPS-induced iNOS expression at 3 to 10 uM incubated for 6 hrs followed by LPS stimulation for 12 hrs by RT-qPCR analysis; assay type: functional, cell-based
Method in brief: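 BV-2 cells pretreated with compound 6 h, then stimulated with 1 μg/mL LPS for 12 h; protein and mRNA levels quantified relative to LPS-stimulated control; mean ± SD (n = 3); paired t test.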

[7] = tested on: Mus musculus; experiment: as §3, with “restoration of turning time” for “abnormal movement”, “vertical grid” for “coat hanger”; assay type: functional, organism-based; method in brief: as §4
[8] = molecular target: T1, Nuclear factor erythroid 2-related factor 2 (Mus musculus); experiment: Activation of Nrf2 in mouse BV-2 cells assessed as increase in nuclear Nrf2 level by Western blot analysis; assay type: cell-based
Method in brief: (§6)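 BV-2 microglia treated 0.3–10 μM; Nrf2 measured by Western blot in nuclear extracts and whole-cell lysates; at least duplicate cultures, averaged, expressed as fold of untreated control ± SEM; paired t test.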

[9] = tested on: BV-2; experiment: Antiinflammatory activity in mouse BV2 cells assessed as reduction in LPS-induced TNF-alpha production incubated for 24 hrs by ELISA; assay type: functional, cell-based
Method in brief: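 BV-2 cells given compound together with 1 μg/mL LPS for 24 h; mediator levels expressed relative to LPS-stimulated control ± SEM; at least duplicate cultures; paired t test.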

[10] = tested on: Mus musculus; experiment: as §3, with “restoration of total time” for “abnormal movement”, “vertical grid” for “coat hanger”; assay type: functional, organism-based; method in brief: as §4
[11] = molecular target: T1, Nuclear factor erythroid 2-related factor 2 (Mus musculus); experiment: Activation of Nrf2 in mouse BV-2 cells assessed as increase in HO-1 level at 0.3 to 10 uM incubated for 12 hrs by Western blot analysis relative to control; assay type: cell-based; method in brief: as §1
[12] = molecular target: T1, Nuclear factor erythroid 2-related factor 2 (Mus musculus); experiment: Activation of Nrf2 in mouse BV-2 cells assessed as upregulation of GCLM mRNA expression at 1 to 10 uM incubated for 3 hrs by RT-qPCR analysis relative to control; assay type: cell-based; method in brief: as §2
[13] = molecular target: T1, Nuclear factor erythroid 2-related factor 2 (Mus musculus); experiment: Activation of Nrf2 in mouse BV-2 cells assessed as increase in total Nrf2 level by Western blot analysis; assay type: cell-based; method in brief: as §6
[14] = molecular target: T1, Nuclear factor erythroid 2-related factor 2 (Mus musculus); experiment: Activation of Nrf2 in mouse BV-2 cells assessed as upregulation of HO-1 mRNA expression at 1 to 10 uM incubated for 3 hrs by RT-qPCR analysis relative to control; assay type: cell-based; method in brief: as §2
[15] = molecular target: T1, Nuclear factor erythroid 2-related factor 2 (Mus musculus); experiment: Activation of Nrf2 in mouse BV-2 cells assessed as increase in nuclear Nrf2 level at 0.3 uM by Western blot analysis relative to control; assay type: cell-based; method in brief: as §6
[16] = Cytotoxicity against mouse BV2 cells assessed as cell viability at 3 uM incubated for 6 hrs by CCK-8 assay relative to control; assay type: cell-based, BV-2; conditions: read-out: Activity; method in brief: as §5
[17] = molecular target: T2, Nuclear factor erythroid 2-related factor 2 (Homo sapiens) (UniProt Q16236); experiment: Activation of Nrf2 in human SH-SY5Y cells assessed as increase in GCLM level at 0.3 to 3 uM incubated for 6 to 24 hrs by Western blot analysis relative to control; assay type: cell-based
T2 sequence (whole entry): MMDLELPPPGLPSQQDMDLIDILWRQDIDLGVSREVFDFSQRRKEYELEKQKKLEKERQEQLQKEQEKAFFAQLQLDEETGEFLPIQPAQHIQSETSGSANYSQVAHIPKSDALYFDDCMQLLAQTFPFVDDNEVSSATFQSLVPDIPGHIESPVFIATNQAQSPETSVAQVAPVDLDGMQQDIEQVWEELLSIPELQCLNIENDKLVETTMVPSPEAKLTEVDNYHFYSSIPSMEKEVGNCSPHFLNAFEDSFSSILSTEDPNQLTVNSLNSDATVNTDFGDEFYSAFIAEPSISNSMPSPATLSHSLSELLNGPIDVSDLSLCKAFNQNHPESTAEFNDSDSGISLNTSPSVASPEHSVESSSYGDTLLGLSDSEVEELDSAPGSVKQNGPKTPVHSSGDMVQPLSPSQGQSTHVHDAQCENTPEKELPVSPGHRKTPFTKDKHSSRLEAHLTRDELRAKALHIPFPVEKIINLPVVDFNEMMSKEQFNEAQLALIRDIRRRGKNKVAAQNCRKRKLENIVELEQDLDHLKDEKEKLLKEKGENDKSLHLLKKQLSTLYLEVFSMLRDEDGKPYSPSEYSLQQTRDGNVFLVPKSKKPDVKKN
Method in brief: (§7)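 SH-SY5Y neuroblastoma cells treated for 6 or 24 h, then harvested; NQO1, GCLM, GCLC protein by Western blot with β-actin loading control; at least duplicate cultures, averaged, fold of untreated control ± SEM; paired t test.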

[18] = molecular target: T2, Nuclear factor erythroid 2-related factor 2 (Homo sapiens); experiment: Activation of Nrf2 in human SH-SY5Y cells assessed as increase in GCLC level incubated for 6 to 24 hrs by Western blot analysis; assay type: cell-based; method in brief: as §7

For `COc1ccccc1OS(=O)(=O)/C=C/c1ccccc1Cl`, the fold change (FC) [1] was 5.6, the fold change (FC) [2] was 2.3 and the Activity [3] was “Active”. The viability at 6 h, 10 µM [4] was 95.9%, the Activity [5] was “Active” and the Activity [6] was “Active”. For the same molecule, the Activity [7] was “Active”, the Activity [8] was “Dose-dependent effect” and the Activity [9] was “Dose-dependent effect”. For the same molecule, the Activity [10] was “Active”, the fold change (FC) [11] was 10.3 and the fold change (FC) [12] was 5.3. For the same molecule, the Activity [13] was “Dose-dependent effect”, the fold change (FC) [14] was 10.7 and the fold change (FC) [15] was 4. For the same molecule, the viability at 6 h, 3 µM [16] was 97.6%, the fold change (FC) [17] was 2.9 and the Activity [18] was “Dose-dependent effect”.
